Measured values reported in ChEMBL document CHEMBL1147489, “Pi-delocalized beta-carbolinium cations as potential antimalarials” (Bioorg Med Chem Lett, 2004).

Assays:
[1] = tested on: FM3A; assay: Relative activity against FM3A cells and Plasmodium falciparum FCR3; assay type: functional
Procedure, shortened: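 Selective toxicity calculated as EC50 in FM3A cells divided by EC50 against P. falciparum FCR-3.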

[2] = tested on: FM3A; assay: In vitro growth inhibitory activity tested in mouse mammary tumor FM3A cells at 3.0E-5 M concentration
[3] = tested on: Plasmodium falciparum; assay: In vitro antimalarial activity against Plasmodium falciparum FCR3; assay type: functional, organism-based
Procedure, shortened: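 Drug-sensitive P. falciparum FCR-3 strain tested in vitro; antimalarial potency given as EC50 (M).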

[4] = tested on: FM3A; assay: In vitro cytotoxic activity tested in mouse mammary tumor FM3A cells; assay type: functional, cell-based
Procedure, shortened: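 Growth-inhibition assay in mouse mammary tumour FM3A cells, used as a model of the host. The value reported is the EC50 for cell growth.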

| Structure (SMILES) | Selective toxicity [1] | Percent growth [2] | EC50 [3] | EC50 [4] |
| --- | --- | --- | --- | --- |
| CCc1c2[nH]c3ccccc3c2c(OC)c[n+]1C.[I-] | >32 | 63% | 0.95 µM | – |
| C=Cc1c2[nH]c3ccccc3c2c(OC)c[n+]1CC.Cc1ccc(S(=O)(=O)[O-])cc1 | 77 | – | 0.13 µM | 10 µM |
| COc1cnc(C)c2[nH]c3ccccc3c12 | 0.82 | – | 22 µM | 18 µM |
| COc1ccc2c3cc[n+](C)c(C)c3n(C)c2c1.Cc1ccc(S(=O)(=O)[O-])cc1 | 48 | – | 0.46 µM | 22 µM |
| CCOC(=O)c1c2[nH]c3ccccc3c2c(OC)c[n+]1C.Cc1ccc(S(=O)(=O)[O-])cc1 | 1.2 | – | 19 µM | 22 µM |
| Cc1c2[nH]c3ccccc3c2cc[n+]1C.Cc1ccc(S(=O)(=O)[O-])cc1 | 18 | – | 2 µM | 35 µM |
| C=C[C@H]1CN2CC[C@H]1C[C@H]2[C@H](O)c1ccnc2ccc(OC)cc12 [QUININE] | 910 | – | – | – |
| COc1ccc2c(c1)[nH]c1c(C)[n+](C)ccc12.Cc1ccc(S(=O)(=O)[O-])cc1 | 17 | – | 1.1 µM | 19 µM |
| COc1ccc2c(c1)[nH]c1c(C)nccc12 [HARMINE] | 0.82 | – | 22 µM | 18 µM |
| Cc1c2nc3ccccc3c-2ccn1C | 6 | – | 4.8 µM | 29 µM |
| COc1c[n+](C)c(C)c2[nH]c3ccccc3c12.[I-] | 81 | – | 0.37 µM | 30 µM |
| CC1=[N+](C)CCc2c1[nH]c1ccccc21.Cc1ccc(S(=O)(=O)[O-])cc1 | >24 | – | 16 µM | – |
| CC1=NCCc2c1[nH]c1ccccc21 | 2.1 | – | 18 µM | 45 µM |
| C=Cc1c2[nH]c3ccccc3c2c(OC)c[n+]1C.Cc1ccc(S(=O)(=O)[O-])cc1 | 7.6 | – | 1.1 µM | 8.4 µM |
| C=Cc1ncc(OC)c2c1[nH]c1ccccc12 | 0.76 | – | 5 µM | 3.8 µM |
| C[n+]1ccc2c([nH]c3ccccc32)c1-c1ccccc1.Cc1ccc(S(=O)(=O)[O-])cc1 | >1.8 | – | 13 µM | – |
| COc1ccc2c3cc[n+](CCO)c(C)c3n(C)c2c1.[Br-] | >65 | – | 1.1 µM | – |
| COc1ccc2c3ccnc(C)c3n(C)c2c1 | 1 | – | 31 µM | 32 µM |
